In ChEMBL document CHEMBL3108754, “Herbicidin congeners, undecose nucleosides from an organic extract of Streptomyces sp. L-9-10” (J Nat Prod, 2014):
Active and inactive are the calls of the source. No cut-off for these calls is given here.

Legend:
[1] = test system: Radical scavenging activity; assay: Antioxidant activity assessed as DPPH radical scavenging activity; type: functional
Streptomyces = assay: Antimicrobial activity against Streptomyces 85E at 80 ug/disk after 30 hrs by hyphae formation inhibition assay; type: functional, organism-based
[2] = Inhibition of TNF-alpha-induced NF-kappaB activity in HEK293 cells after 6 hrs by luciferase reporter gene assay; type: cell-based; conditions: Homo sapiens, HEK293, 6 h
Method in brief: (§1)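 Stable NF-κB luciferase reporter HEK293 cells were seeded at 20×10^3 cells/well in DMEM with 10% FBS, penicillin/streptomycin and 2 mM L-glutamine, grown 48 h, then given fresh medium and compounds. Cells were activated with human recombinant TNF-α at 2 ng/mL (0.14 nM) for 6 h, washed, lysed, and read by luciferase luminescence. Values are IC50 for inhibiting TNF-induced activity, or % inhibition at 50 μM.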

HEK293 [3] = assay: Inhibition of TNF-alpha-induced NF-kappaB activity in HEK293 cells assessed as cell survival at 50 uM after 6 hrs by luciferase reporter gene assay; type: cell-based; conditions: Homo sapiens
Method in brief: (§2)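 HEK293 reporter cells were tested under the NF-κB assay conditions: TNF-α activation at 2 ng/mL and 6 h exposure to compounds. Values are cytotoxic IC50 or % survival at 50 μM.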

MCF7 = assay: Cytotoxicity against human MCF7 cells; type: functional, cell-based
[4] = molecular target: Nitric oxide synthase, inducible (Homo sapiens) (UniProt P35228); assay: Inhibition of iNOS (unknown origin)
Nitric oxide synthase, inducible (Homo sapiens), sequence (P35228 whole entry): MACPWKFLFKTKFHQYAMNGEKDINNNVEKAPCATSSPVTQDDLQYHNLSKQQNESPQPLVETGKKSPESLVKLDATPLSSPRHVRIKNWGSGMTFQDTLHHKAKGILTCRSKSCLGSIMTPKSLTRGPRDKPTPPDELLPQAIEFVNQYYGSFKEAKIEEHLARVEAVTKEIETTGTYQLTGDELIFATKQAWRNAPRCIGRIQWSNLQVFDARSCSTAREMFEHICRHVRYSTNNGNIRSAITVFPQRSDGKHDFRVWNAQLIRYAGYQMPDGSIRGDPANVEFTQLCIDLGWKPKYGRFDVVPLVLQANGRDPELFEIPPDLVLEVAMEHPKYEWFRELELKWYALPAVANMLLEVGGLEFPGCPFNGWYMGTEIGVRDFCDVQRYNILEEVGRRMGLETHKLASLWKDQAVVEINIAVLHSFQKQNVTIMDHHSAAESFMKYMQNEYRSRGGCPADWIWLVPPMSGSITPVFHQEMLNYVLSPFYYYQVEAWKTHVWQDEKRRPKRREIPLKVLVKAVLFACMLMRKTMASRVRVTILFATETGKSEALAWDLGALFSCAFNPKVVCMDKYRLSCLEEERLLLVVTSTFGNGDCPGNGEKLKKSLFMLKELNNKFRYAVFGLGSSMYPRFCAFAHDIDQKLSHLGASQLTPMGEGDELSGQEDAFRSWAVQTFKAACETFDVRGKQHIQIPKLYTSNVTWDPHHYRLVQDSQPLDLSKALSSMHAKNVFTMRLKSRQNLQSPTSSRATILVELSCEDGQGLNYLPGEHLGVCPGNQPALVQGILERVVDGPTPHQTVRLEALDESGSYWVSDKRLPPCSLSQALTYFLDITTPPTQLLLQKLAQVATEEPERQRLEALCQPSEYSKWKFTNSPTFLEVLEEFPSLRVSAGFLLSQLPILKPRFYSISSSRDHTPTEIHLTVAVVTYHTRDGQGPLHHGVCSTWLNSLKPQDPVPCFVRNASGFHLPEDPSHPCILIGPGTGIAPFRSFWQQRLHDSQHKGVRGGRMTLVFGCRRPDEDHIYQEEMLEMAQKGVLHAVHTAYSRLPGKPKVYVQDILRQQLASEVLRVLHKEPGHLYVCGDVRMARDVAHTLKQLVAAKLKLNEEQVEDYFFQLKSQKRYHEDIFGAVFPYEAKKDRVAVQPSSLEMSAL

HEK293 [5] = assay: Inhibition of TNF-alpha-induced NF-kappaB activity in HEK293 cells at 50 uM after 6 hrs by luciferase reporter gene assay; type: cell-based; conditions: Homo sapiens; method in brief: as §1
HEK293 [6] = assay: Cytotoxicity against HEK293 cells; type: cell-based; conditions: Homo sapiens; method in brief: as §2
NF-kappaB = assay: Selectivity ratio of IC50 for HEK293 cells to IC50 for NF-kappaB activity in HEK293 cells; type: ADME, cell-based; conditions: human, read-out: Ratio IC50
Method in brief: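 HEK293 (Panomic) cells stably carrying an NF-κB luciferase reporter, grown in DMEM with 10% FBS, penicillin/streptomycin and 2 mM L-glutamine, seeded at 20×10^3 per well, then left 48 h. Medium renewed, cells given a range of compound concentrations plus TNF-α at 2 ng/mL (0.14 nM) for 6 h. Lysates read by luciferase luminescence. Cytotoxicity IC50 run under the same conditions.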

| Compound | Activity [1] | Activity (Streptomyces) | IC50 [2] [nM] | cell survival (HEK293 [3]) [%] | Activity (MCF7) | inhibition [4] | inhibition (HEK293 [5]) [%] | IC50 (HEK293 [6]) [nM] | selectivity ratio (NF-kappaB) |
| --- | --- | --- | --- | --- | --- | --- | --- | --- | --- |
| C/C=C(\CO)C(=O)O[C@H]1[C@H](O)[C@@H](C(=O)OC)O[C@@H]2C[C@H]3O[C@@H](n4cnc5c(N)ncnc54)[C@H](OC)[C@H]3O[C@]21O | inactive | inactive | 1800 | 45.8 | inactive | inactive | 80.9 | 2700 | – |
| COC(=O)[C@@H]1CC(O)(O)[C@]2(O)O[C@@H]3[C@@H](OC)[C@H](n4cnc5c(N)ncnc54)O[C@@H]3C[C@H]2O1 | inactive | inactive | 2400 | 45.1 | inactive | inactive | 96.2 | 13700 | – |
| COC(=O)[C@H]1O[C@@H]2C[C@H]3O[C@@H](n4cnc5c(N)ncnc54)[C@H](OC)[C@H]3O[C@@]2(O)[C@@H](O)[C@@H]1O | inactive | inactive | 2900 | 95.6 | inactive | inactive | 94.2 | > 50000 | – |
| Cc1ccc(S(=O)(=O)/C=C/C#N)cc1 | – | – | 2000 | – | – | – | – | 3800 | 2 |
| COC(=O)[C@H]1O[C@@H]2C[C@H]3O[C@@H](n4cnc5c(N)ncnc54)[C@H](OC)[C@H]3O[C@@]2(O)[C@H](O)[C@@H]1O | inactive | inactive | 3200 | 53 | inactive | inactive | 92.2 | 43700 | – |
| C/C=C(\C)C(=O)O[C@H]1[C@H](O)[C@@H](C(=O)OC)O[C@@H]2C[C@H]3O[C@@H](n4cnc5c(N)ncnc54)[C@H](O)[C@H]3O[C@]21O | inactive | inactive | 4900 | 42.3 | inactive | inactive | 92.4 | 2200 | – |
| Cc1ccc(S(=O)(=O)N[C@@H](Cc2ccccc2)C(=O)CCl)cc1 [TPCK] | – | – | 3800 | – | – | – | – | 11100 | 2 |
| C/C=C(\C)C(=O)O[C@H]1[C@H](O)[C@@H](C(=O)OC)O[C@@H]2C[C@H]3O[C@@H](n4cnc5c(N)ncnc54)[C@H](OC)[C@H]3O[C@]21O | inactive | inactive | 500 | 59.8 | inactive | inactive | 83.4 | 2300 | – |
